From ChEMBL document CHEMBL1143227, “Design, synthesis, and in vitro activity of peptidomimetic inhibitors of myeloid differentiation factor 88” (J Med Chem, 2008) come the findings set out here.

The target of data set [1] is Myeloid differentiation primary response protein MyD88 (Homo sapiens) (UniProt Q99836). Nature of the data set: Inhibition of MyD88 homodimerization by yeast two-hybrid assay. The method, boiled down: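 Yeast AH109 is cotransformed with AD-MyD88 and BD-MyD88, grown overnight at 30 °C in SGd/-Leu/-Trp, then diluted 1/20 into SGd/-Ade/-His/-Leu/-Trp with compound at a final 100 µM in oxygen-sensor plates. Growth at 30 °C is read by fluorescence (ex 485/em 630 nm, bottom read) every 90 min for 25 readings. Signal is normalized to initial well fluorescence, and growth curves are described by seven curve parameters.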
Chain of Myeloid differentiation primary response protein MyD88 (Homo sapiens) (Q99836 whole entry): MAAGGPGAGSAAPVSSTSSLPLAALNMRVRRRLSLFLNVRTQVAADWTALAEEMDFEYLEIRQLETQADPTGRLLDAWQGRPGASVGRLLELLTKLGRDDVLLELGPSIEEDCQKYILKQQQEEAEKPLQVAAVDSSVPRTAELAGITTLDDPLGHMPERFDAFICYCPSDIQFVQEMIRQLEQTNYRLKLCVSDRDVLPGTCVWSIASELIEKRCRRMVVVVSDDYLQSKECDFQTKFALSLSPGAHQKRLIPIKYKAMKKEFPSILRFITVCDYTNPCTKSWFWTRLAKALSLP

The test system of data set [2] is HeLa. Description: Inhibition of IL-1-alpha-induced NF-kappaB activation in human HeLa cells at 100 uM. It counts as functional. The method, boiled down: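 HeLa cells are grown in EMEM with 2 mM glutamine, 1% nonessential amino acids, 7.5% FBS and pen/strep. They are seeded at 3 × 10⁵/well, left overnight, then switched to serum-free EMEM. Compound (DMSO, final 100 µM) is added for 6 h at 37 °C, then recombinant human IL-1 5 ng/mL for 30 min. Activated p65 in about 10 µg lysate protein is read by TransAM colorimetric ELISA (A450). % inhibition uses stimulated and unstimulated controls with and without compound.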

For data set [3], the system named is Mus musculus. Nature of the data set: Decrease in IL-1-beta-dependent IL6 production in mouse at 50 to 200 mg/kg. It counts as functional, organism-based.
For data set [4], the system named is HeLa. Nature of the data set: Toxicity against human HeLa cells at 20 uM by MTT assay. It counts as cell-based. A general note: Tetrazolium assays rely on reduction of a dye to a coloured formazan, in cell work by metabolically active cells.
Data set [5] relates to HeLa. Description: Inhibition of IL-1-alpha-induced NF-kappaB activation in human HeLa cells at 8 uM. It counts as functional.
Data set [6] deals with HeLa. Description: Toxicity against human HeLa cells at 8 uM by MTT assay. The format is cell-based.
Data set [7] concerns HeLa. Nature of the data set: Toxicity against human HeLa cells at 10 uM by MTT assay. The format is cell-based.
Data set [8] relates to HeLa. Description: Inhibition of IL-1-alpha-induced NF-kappaB activation in human HeLa cells at 20 uM. It counts as functional.
The subject of data set [9] is HeLa. Nature of the data set: Toxicity against human HeLa cells at 4 uM by MTT assay. It counts as cell-based.
The subject of data set [10] is HeLa. Nature of the data set: Inhibition of IL-1-alpha-induced NF-kappaB activation in human HeLa cells at 10 uM. It counts as functional.
Data set [11] deals with HeLa. Nature of the data set: Inhibition of IL-1-alpha-induced NF-kappaB activation in human HeLa cells at 4 uM. The format is functional.

Activity calls are given as the source filed them. The calls are words filed in the database; no cut-off is given here.

A word on the inhibition: it is the relative decrease from the control value, in per cent. For `NC(=O)[C@H]1CCS[C@@H]2C[C@]3(CCCN3C(=O)c3nc(NC(=O)COc4ccc(Cl)cc4)n[nH]3)C(=O)N12`, the outcome in [1] was Active. The inhibition at 100 µM in data set [2] was determined as 17%.
The corresponding values for `NC(=O)CN1CCC[C@]2(CCCN2C(=O)CCNC(=O)c2ccc(NC(=O)Cc3cccc4ccccc34)cc2)C1=O` are “Active” and 18%.
The corresponding values for `N=C(N)NCCCCNC(=O)c1ccc2cc(NC(=O)CN3C(=O)[C@@H]4C[C@@H](O)CN4C(=O)c4ccccc43)ccc2c1` are “Active” and 24%.
With `NC(=O)[C@H]1CCS[C@@H]2C[C@]3(CCCN3C(=O)Cc3ccc(NC(=O)COc4ccc(Cl)cc4Cl)cc3)C(=O)N12`, the outcome in [1] and in data set [3] was Active. In [2], the inhibition at 100 µM is 26%.
Regarding `CC(C)(C)c1ccc(S(=O)(=O)/C=C/C#N)cc1` [BAY-11-7085], the Activity in data set [4] came out at 41%; in [6], 0%; in data set [7], 4%; in [9], 0%. This compound also had an inhibition at 8 µM in [5] of 35%. In data set [8], this compound returned an inhibition at 20 µM of 65%. This compound returned an inhibition at 10 µM in [10] of 44%. Moreover, the inhibition at 4 µM in data set [11] is 0%.
Compound `CC(C)[C@H](NC(=O)CCc1ccccc1)C(=O)N1CCCC1` came in with an inhibition at 100 µM in data set [2] of 31%.
As to `Cc1cnc(C(=O)Nc2ccc(C(=O)NCCC(=O)N3CCC[C@]34C[C@H]3SCC[C@H](C(N)=O)N3C4=O)cc2)cn1`, the result in data set [1] was Active. Besides, the inhibition at 100 µM in data set [2] worked out at 23%.
